17 molecules from ChEMBL document CHEMBL1152490, “SAR study of clubbed [1,2,4]-triazolyl with fluorobenzimidazoles as antimicrobial and antituberculosis agents” (Eur J Med Chem, 2009) can be followed below.

The test system of one data set is Staphylococcus aureus. As to the kind of experiment: Antimicrobial activity against Staphylococcus aureus after 24 hrs by agar well diffusion assay. In kind it is functional. Summed up:
(§1)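 Agar well diffusion with modifications, gentamycin as reference standard. Wells 10 mm in diameter punched in agar plates with a sterile steel borer. Strains were kept on agar medium. Compounds were dissolved and applied at 0.5% to 1.0%. Incubation at 24–28 °C for 24 h, then bacterial inhibition was scored.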

In a further data set the test system is Pseudomonas aeruginosa. As to the kind of experiment: Antimicrobial activity against Pseudomonas aeruginosa after 24 hrs by agar well diffusion assay. In kind it is functional. Summed up:
as §1

The next data set relates to Escherichia coli. In words: Antimicrobial activity against Escherichia coli after 24 hrs by agar well diffusion assay. The data set is classed as functional. Summed up: as §1
Data set [1] concerns Salmonella enterica subsp. enterica. In words: Antimicrobial activity against Salmonella typhosa after 24 hrs by agar well diffusion assay. In kind it is functional, Salmonella enterica subsp. enterica serovar Typhi. Summed up:
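Agar well diffusion, modified; wells punched with a 10 mm sterile borer. Test compounds applied on impregnated sterile disks at concentrations of 0.5% to 1.0%, with gentamycin as reference standard. Plates incubated at 24–28 °C for 24 h, then bacterial inhibition scored.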

Data set [2] in a line: Cytotoxicity against african green monkey Vero C1008 cells at 6.25 to 50 µg/ml by neutral red uptake assay. In kind it is cell-based. The settings on record: chlorocebus sabaeus.
The subject of data set [3] is Mycobacterium tuberculosis. In words: Antitubercular activity against Mycobacterium tuberculosis H37Rv by microplate alamar blue assay. In kind it is functional. Summed up:
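Compounds active in the primary screen were retested at lower concentrations against M. tuberculosis H37Rv by microplate Alamar Blue assay. MIC taken as the lowest concentration giving a 95% fall in fluorescence relative to controls. Rifampin was the reference compound.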

Data set [4] relates to Mycobacterium tuberculosis. As to the kind of experiment: Antitubercular activity against Mycobacterium tuberculosis H37Rv at 6.25 […] by microplate alamar blue assay. In kind it is functional. Summed up: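 M. tuberculosis H37Rv (ATCC 27294) in BACTEC 12B medium, primary screen by broth microdilution microplate Alamar Blue assay at a single concentration of […]. Fluorescent compounds were tested instead in the BACTEC 460 radiometric system.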

≈ marks a conversion by molar mass, not a printed value. Where only a bound is given, the exact number is not on record here.

`CCCn1c(-c2ccc(-n3cncn3)cc2)nc2c(F)cc(F)cc21`: the “inhibition zone (IZ)” value with Staphylococcus aureus is listed as 21 mm; with Pseudomonas aeruginosa, 23 mm; in the data set on Escherichia coli it was 18 mm; in data set [1], 19 mm. In data set [2], the Activity entry is listed as “Non-toxic”. Moreover, in data set [3], the minimal inhibitory concentration (MIC) was under 6.25 µg/mL.
With `C#CCn1c(-c2ccc(-n3cncn3)cc2)nc2c(F)cc(F)cc21`, in data set [4], the “growth inhibition (GI)” value amounted to 96%. Also, the “inhibition zone (IZ)” value in the data set on Staphylococcus aureus is recorded as 25 mm; in the data set with Pseudomonas aeruginosa it was 23 mm; with Escherichia coli it was 21 mm; in data set [1], 24 mm. The Activity entry in data set [2] is reported as “Non-toxic”. This molecule showed an MIC in data set [3] of 3.13 µg/mL (≈ 9.33 µM).
For `CCn1c(-c2ccc(-n3cncn3)cc2)nc2c(F)cc(F)cc21`, the “inhibition zone (IZ)” value in the data set with Staphylococcus aureus was 23 mm; with Pseudomonas aeruginosa it was 18 mm; with Escherichia coli it was 16 mm; in data set [1], 14 mm. For the same molecule, in data set [2], the Activity entry is “Non-toxic”. Further, the MIC in data set [3] was under 6.25 µg/mL.
`Fc1cc(F)c2nc(-c3ccc(-n4cncn4)cc3)n(Cc3cccc(Cl)c3)c2c1`: the “growth inhibition (GI)” value in data set [4] is 96%. Besides, the “inhibition zone (IZ)” value stood at 26 mm in the data set on Staphylococcus aureus, 22 mm with Pseudomonas aeruginosa, 19 mm with Escherichia coli and 18 mm in data set [1]. Besides, the Activity result in data set [2] is given as “Non-toxic”. The molecule also gave an MIC in data set [3] of 0.58 µg/mL (≈ 1.37 µM).
As to `Fc1ccc(Cn2c(-c3ccc(-n4cncn4)cc3)nc3c(F)cc(F)cc32)cc1`, the “growth inhibition (GI)” value in data set [4] is listed as 96%. The “inhibition zone (IZ)” value in the data set on Staphylococcus aureus stood at 25 mm; in the data set with Pseudomonas aeruginosa it was 23 mm; in the data set on Escherichia coli, 19 mm; in data set [1], 21 mm. Besides, the Activity entry in data set [2] is “Non-toxic”. Further, in data set [3], the MIC is 3.13 µg/mL (≈ 7.72 µM).
As to `Cc1ccc(S(=O)(=O)n2c(-c3ccc(-n4cncn4)cc3)nc3c(F)cc(F)cc32)cc1`, the “inhibition zone (IZ)” value in the data set on Staphylococcus aureus is 14 mm; in the data set on Pseudomonas aeruginosa, 12 mm; with Escherichia coli it was 16 mm; in data set [1], 16 mm. Also, the Activity entry in data set [2] was “Non-toxic”. This molecule showed an MIC in data set [3] of under 6.25 µg/mL.
On to `Cc1ccccc1Cn1c(-c2ccc(-n3cncn3)cc2)nc2c(F)cc(F)cc21`, for which the “inhibition zone (IZ)” value with Staphylococcus aureus is on record as 19 mm; in the data set with Pseudomonas aeruginosa, 21 mm; in the data set with Escherichia coli it was 18 mm; in data set [1] it was 14 mm. In data set [2], the Activity result was “Non-toxic”. In data set [3], this molecule yielded an MIC of under 6.25 µg/mL.
For `N#CCn1c(-c2ccc(-n3cncn3)cc2)nc2c(F)cc(F)cc21`, the “growth inhibition (GI)” value in data set [4] stood at 96%. Besides, the “inhibition zone (IZ)” value with Staphylococcus aureus is 27 mm; in the data set on Pseudomonas aeruginosa, 26 mm; in the data set on Escherichia coli, 24 mm; in data set [1] it was 20 mm. The Activity entry in data set [2] is “Non-toxic”. In data set [3], this molecule gave an MIC of 1.56 µg/mL (≈ 4.64 µM).
With `CO[C@H]1/C=C/O[C@@]2(C)Oc3c(C)c(O)c4c(O)c(c(/C=N/N5CCN(C)CC5)c(O)c4c3C2=O)NC(=O)/C(C)=C\C=C\[C@H](C)[C@H](O)[C@@H](C)[C@@H](O)[C@@H](C)[C@H](OC(C)=O)[C@@H]1C` [RIFAMPIN], the “growth inhibition (GI)” value in data set [4] amounted to 96%. Further, 0.015 µg/mL (≈ 0.0182 µM) was the least that counted as inhibitory in data set [3] (MIC).
In the case of `Cc1cccc(Cn2c(-c3ccc(-n4cncn4)cc3)nc3c(F)cc(F)cc32)c1`, the “inhibition zone (IZ)” value in the data set with Staphylococcus aureus worked out at 21 mm; in the data set with Pseudomonas aeruginosa, 18 mm; with Escherichia coli it was 18 mm; in data set [1] it was 16 mm. Further, in data set [2], the Activity result was “Non-toxic”. In data set [3], the minimal inhibitory concentration (MIC) is under 6.25 µg/mL.
Turning to `Fc1cc(F)c2nc(-c3ccc(-n4cncn4)cc3)n(Cc3ccccc3)c2c1`, the “inhibition zone (IZ)” value in the data set on Staphylococcus aureus is on record as 19 mm; in the data set on Pseudomonas aeruginosa, 20 mm; with Escherichia coli it was 15 mm; in data set [1], 13 mm. In addition, in data set [2], the Activity entry was “Non-toxic”. Besides, the MIC in data set [3] is under 6.25 µg/mL.
For the molecule `COc1cccc(Cn2c(-c3ccc(-n4cncn4)cc3)nc3c(F)cc(F)cc32)c1`, the “growth inhibition (GI)” value in data set [4] was 96%. The “inhibition zone (IZ)” value with Staphylococcus aureus is 24 mm; in the data set on Pseudomonas aeruginosa, 22 mm; in the data set on Escherichia coli it was 22 mm; in data set [1], 21 mm. Besides, the Activity result in data set [2] is “Non-toxic”. The MIC in data set [3] worked out at 3.13 µg/mL (≈ 7.5 µM).
With `Fc1cccc(Cn2c(-c3ccc(-n4cncn4)cc3)nc3c(F)cc(F)cc32)c1`, in data set [4], the “growth inhibition (GI)” value is listed as 96%. In addition, the “inhibition zone (IZ)” value in the data set on Staphylococcus aureus amounted to 29 mm; with Pseudomonas aeruginosa, 26 mm; in the data set with Escherichia coli, 22 mm; in data set [1], 24 mm. The Activity entry in data set [2] is listed as “Non-toxic”. For the same molecule, in data set [3], the MIC came out at 0.36 µg/mL (≈ 0.888 µM).
Regarding `Cn1c(-c2ccc(-n3cncn3)cc2)nc2c(F)cc(F)cc21`, the “inhibition zone (IZ)” value in the data set with Staphylococcus aureus was 28 mm; in the data set on Pseudomonas aeruginosa, 26 mm; in the data set with Escherichia coli it was 21 mm; in data set [1], 19 mm. Moreover, the Activity result in data set [2] was “Non-toxic”. Moreover, in data set [3], the MIC is under 6.25 µg/mL.
Turning to GENTAMICIN, the inhibition zone (IZ) was found to be 31 mm in the data set with Escherichia coli and 30 mm in data set [1] (Salmonella enterica subsp. enterica serovar Typhi).
As to `C=CCn1c(-c2ccc(-n3cncn3)cc2)nc2c(F)cc(F)cc21`, the “inhibition zone (IZ)” value in the data set on Staphylococcus aureus is recorded as 20 mm; in the data set on Pseudomonas aeruginosa, 22 mm; in the data set with Escherichia coli it was 23 mm; in data set [1] it was 23 mm. Further, the Activity result in data set [2] was “Non-toxic”. In addition, in data set [3], the MIC was under 6.25 µg/mL.
For `Fc1cc(F)c2nc(-c3ccc(-n4cncn4)cc3)n(Cc3cccc(C(F)(F)F)c3)c2c1`, the “inhibition zone (IZ)” value with Staphylococcus aureus is on record as 22 mm; in the data set with Pseudomonas aeruginosa, 21 mm; with Escherichia coli it was 20 mm; in data set [1] it was 18 mm. Moreover, the Activity result in data set [2] is reported as “Non-toxic”. This molecule also came in with an MIC in data set [3] of under 6.25 µg/mL.
